The results in this text go back to ChEMBL document CHEMBL2146414, “Lignan derivatives from Krameria lappacea roots inhibit acute inflammation in vivo and pro-inflammatory mediators in vitro” (J Nat Prod, 2011).

The test system of assay [1] is Mus musculus. The experiment in a line: Antiinflammatory activity in CD1 mouse ear dermatitis model assessed as inhibition of Croton oil-induced ear edema at 0.30 umol administered topically per cm'2 of ear measured after induction of dermatitis relative to untreated control. Format: functional. The procedure, abridged:
(§1)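 Male CD-1 mice (28–32 g), anesthetized with ketamine 145 mg/kg i.p.; right ear (about 1 cm2) given 80 μg croton oil in 15 μL acetone, with test substance co-applied in acetone; left ear left untreated. Controls received irritant only. 6 mm punches taken from both ears; edema = weight difference treated minus untreated; % inhibition vs controls. ID50 by graphic interpolation of log dose–effect curves; ANOVA with Dunnett's test.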

In assay [2] the test system is Mus musculus. In words: Antiinflammatory activity in CD1 mouse ear dermatitis model assessed as inhibition of Croton oil-induced ear edema at 1 umol administered topically per cm'2 of ear measured after induction of dermatitis relative to untreated control. Format: functional. The procedure, abridged: as §1
Assay [3] has as its target T1, Inhibitor of nuclear factor kappa-B kinase subunit beta (Homo sapiens) (UniProt O14920).
T1 sequence (whole entry): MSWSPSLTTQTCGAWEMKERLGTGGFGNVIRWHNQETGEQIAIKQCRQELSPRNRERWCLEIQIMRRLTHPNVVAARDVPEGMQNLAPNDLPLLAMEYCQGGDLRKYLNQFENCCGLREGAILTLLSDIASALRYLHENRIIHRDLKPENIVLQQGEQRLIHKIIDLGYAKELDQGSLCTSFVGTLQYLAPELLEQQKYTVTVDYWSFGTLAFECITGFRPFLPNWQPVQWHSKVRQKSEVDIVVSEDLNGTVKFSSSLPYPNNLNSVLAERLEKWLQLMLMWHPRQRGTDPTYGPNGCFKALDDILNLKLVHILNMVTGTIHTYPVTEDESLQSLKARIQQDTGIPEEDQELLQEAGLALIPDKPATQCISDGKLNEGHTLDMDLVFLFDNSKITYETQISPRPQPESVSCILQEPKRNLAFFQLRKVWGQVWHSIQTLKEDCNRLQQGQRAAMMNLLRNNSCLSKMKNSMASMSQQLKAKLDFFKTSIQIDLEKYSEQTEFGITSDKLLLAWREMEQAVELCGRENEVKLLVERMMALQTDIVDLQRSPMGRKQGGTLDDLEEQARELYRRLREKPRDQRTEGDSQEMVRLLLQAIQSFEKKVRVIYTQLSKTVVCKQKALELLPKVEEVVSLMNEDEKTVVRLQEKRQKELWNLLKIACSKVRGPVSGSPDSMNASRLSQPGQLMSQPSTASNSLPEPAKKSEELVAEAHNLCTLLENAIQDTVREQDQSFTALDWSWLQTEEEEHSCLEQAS
In words: Inhibition of human IKK2 assessed as reduction in substrate phosphorylation at 10 uM by ELISA. (In an ELISA, binding on a coated surface is turned into a signal by an enzyme label.)

Assay [4] addresses T2, Glucocorticoid receptor (Homo sapiens) (UniProt P04150).
T2 sequence (whole entry): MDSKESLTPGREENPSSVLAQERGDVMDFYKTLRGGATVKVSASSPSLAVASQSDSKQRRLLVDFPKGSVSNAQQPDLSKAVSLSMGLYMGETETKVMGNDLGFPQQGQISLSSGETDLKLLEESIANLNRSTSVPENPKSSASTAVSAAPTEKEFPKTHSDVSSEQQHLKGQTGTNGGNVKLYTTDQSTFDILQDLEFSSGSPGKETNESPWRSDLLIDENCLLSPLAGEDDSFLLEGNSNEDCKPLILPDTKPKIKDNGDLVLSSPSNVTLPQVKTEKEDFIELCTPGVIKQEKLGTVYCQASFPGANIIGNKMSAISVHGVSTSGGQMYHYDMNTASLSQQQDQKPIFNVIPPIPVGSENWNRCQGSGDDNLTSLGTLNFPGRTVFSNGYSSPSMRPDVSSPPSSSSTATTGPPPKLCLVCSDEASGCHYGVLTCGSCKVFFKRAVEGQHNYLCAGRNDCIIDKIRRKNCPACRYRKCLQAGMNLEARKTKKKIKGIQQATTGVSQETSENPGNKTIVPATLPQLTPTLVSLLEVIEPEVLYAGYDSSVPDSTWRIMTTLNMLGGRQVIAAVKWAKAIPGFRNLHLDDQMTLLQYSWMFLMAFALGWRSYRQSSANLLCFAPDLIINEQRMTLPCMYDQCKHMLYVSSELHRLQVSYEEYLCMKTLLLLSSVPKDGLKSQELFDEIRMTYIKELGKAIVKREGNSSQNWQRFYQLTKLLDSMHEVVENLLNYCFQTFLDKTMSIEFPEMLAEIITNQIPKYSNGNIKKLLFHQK
The experiment in a line: Activation of GR transfected in HEK293 cells at 10 uM after 18 hrs by firefly luciferase reporter gene-based luminescence assay. The format is cell-based. In general terms: A reporter such as luciferase makes a cellular process visible.

Assay [5] deals with Radical scavenging activity. In words: Antioxidant activity assessed as DPPH free radical scavenging activity up to 100 uM after 30 mins by spectrophotometry. The format is functional. (Loss of DPPH colour is used to gauge radical scavenging.)
Assay [6] addresses T3, Prostaglandin G/H synthase 1 (Ovis aries, UniProt P05979).
T3 sequence (P05979 whole entry): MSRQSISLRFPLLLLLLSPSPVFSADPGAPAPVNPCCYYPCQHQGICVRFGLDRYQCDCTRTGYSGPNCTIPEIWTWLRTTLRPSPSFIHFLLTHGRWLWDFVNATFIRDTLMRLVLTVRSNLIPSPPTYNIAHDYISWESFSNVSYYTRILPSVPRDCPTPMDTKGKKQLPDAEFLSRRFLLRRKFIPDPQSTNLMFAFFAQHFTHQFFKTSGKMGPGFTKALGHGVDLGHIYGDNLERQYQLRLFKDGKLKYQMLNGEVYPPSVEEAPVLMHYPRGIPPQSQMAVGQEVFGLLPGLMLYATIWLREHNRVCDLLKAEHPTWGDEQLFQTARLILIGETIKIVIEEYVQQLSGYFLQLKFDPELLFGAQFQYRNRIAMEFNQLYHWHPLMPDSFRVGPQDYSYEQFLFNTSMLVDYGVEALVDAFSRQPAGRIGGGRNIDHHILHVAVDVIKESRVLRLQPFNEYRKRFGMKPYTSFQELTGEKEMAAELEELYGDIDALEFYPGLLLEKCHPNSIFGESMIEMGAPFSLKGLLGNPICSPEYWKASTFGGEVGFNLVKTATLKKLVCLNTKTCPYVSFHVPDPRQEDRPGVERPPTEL
In words: Inhibition of ram seminal vesicle COX1 assessed as PGE2 production by enzyme immunoassay. The procedure, abridged: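 Purified PGHS-1 from ram seminal vesicles; PGE2 product measured by competitive EIA; samples in ethanol. IC50 from at least three concentrations, duplicates, at least three independent experiments, by nonlinear regression.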

Active and inactive are the calls of the source. The rule behind the calls is not given here.

The term IC50 denotes the concentration at which inhibition is half-maximal. For the compound `C/C=C/c1ccc2c(c1)[C@@H](C)[C@H](c1ccc(O)cc1)O2`, the “inhibition (INH)” value is recorded as 45% in the assay on Mus musculus [1] and 81% in the assay with Mus musculus [2]. In assay [3], the inhibition result was “inactive”. Besides, the outcome in assay [4] and in assay [5] was inactive. The IC50 in assay [6] is over 50 µM.
On to `C[C@@H]1[C@H](C)[C@@H](c2ccc(O)cc2)O[C@@H]1c1ccc(O)cc1`, for which the “inhibition (INH)” value in the assay with Mus musculus [1] is recorded as 39%; in the assay with Mus musculus [2], 67%. For the same compound, the inhibition entry in assay [3] is “inactive”. Moreover, the outcome in assay [4] and in assay [5] was inactive. The IC50 in assay [6] is over 50 µM.
Turning to `C[C@@H]1[C@H](C)[C@@H](c2ccc(O)cc2)O[C@H]1c1ccc(O)cc1`, the “inhibition (INH)” value with Mus musculus [1] was 52%; with Mus musculus [2], 72%. In addition, the inhibition entry in assay [3] is “inactive”. Also, the result in assay [4] and in assay [5] was inactive. Further, the half-maximal inhibitory concentration (IC50) in assay [6] is over 50 µM.
Consider `C/C=C/c1ccc2oc(-c3ccc(O)cc3)c(C)c2c1` [RATANIAPHENOL II], for which the “inhibition (INH)” value with Mus musculus [1] worked out at 41%; with Mus musculus [2], 75%. Besides, the inhibition result in assay [3] is “inactive”. The outcome in assay [4] and in assay [5] was inactive. Besides, in assay [6], the IC50 was 3 µM.
In the case of `COc1ccc(-c2cc3cc(CCCO)ccc3o2)c(O)c1`, the results for the “inhibition (INH)” value in the assay with Mus musculus [1] and in the assay with Mus musculus [2] were 50% and 67%, respectively. In assay [3], the inhibition result was “inactive”. For the same compound, the result in assay [4] was inactive. Besides, the IC50 in assay [6] is over 50 µM.
With `C/C=C/c1ccc2c(c1)[C@H](CO)[C@@H](c1ccc(O)cc1)O2`, the “inhibition (INH)” value in the assay with Mus musculus [1] was 36%; in the assay on Mus musculus [2] it was 75%. Further, the inhibition result in assay [3] is “inactive”. The outcome in assay [4] and in assay [5] was inactive. Further, the IC50 in assay [6] is over 50 µM.
Regarding `C/C=C/c1ccc2oc(-c3ccc(O)cc3O)cc2c1`, the “inhibition (INH)” value is 29% in the assay on Mus musculus [1] and 64% in the assay on Mus musculus [2]. Further, in assay [3], the inhibition entry is “inactive”. Also, in assay [4], the result was inactive. Moreover, the half-inhibitory concentration (IC50) in assay [6] amounted to 3.8 µM.
Consider `COc1cc(O)ccc1-c1cc2cc(CCCO)ccc2o1`, for which the “inhibition (INH)” value in the assay on Mus musculus [1] worked out at 32%; in the assay with Mus musculus [2], 75%. Besides, the inhibition result in assay [3] was “inactive”. Further, in assay [4], the result was inactive. In addition, the IC50 in assay [6] is over 50 µM.
Turning to `C/C=C/c1ccc2oc(-c3ccc(O)cc3)cc2c1`, the “inhibition (INH)” value in the assay on Mus musculus [1] was determined as 35%; in the assay on Mus musculus [2], 74%. In addition, in assay [3], the inhibition result is “inactive”. In addition, the outcome in assay [4] and in assay [5] was inactive. In assay [6], the concentration for half-maximal inhibition (IC50) came out at 18.3 µM.
For the compound `C/C=C/c1ccc2oc(-c3ccc(O)cc3OC)cc2c1` [RATANIAPHENOL III], the “inhibition (INH)” value in the assay with Mus musculus [1] amounted to 35%; in the assay with Mus musculus [2] it was 70%. Besides, the inhibition result in assay [3] was “inactive”. For the same compound, the result in assay [4] was inactive. In addition, in assay [6], the IC50 was 2.7 µM.
In the case of `C/C=C/c1ccc2oc(-c3ccc(OC)cc3O)cc2c1` [RATANIAPHENOL I], the “inhibition (INH)” value in the assay on Mus musculus [1] was determined as 33%; with Mus musculus [2], 64%. In addition, the inhibition entry in assay [3] was “inactive”. Besides, the result in assay [4] was inactive. Also, the IC50 in assay [6] was over 50 µM.
